Reference: ChEMBL document CHEMBL1154512, “PA-824 kills nonreplicating Mycobacterium tuberculosis by intracellular NO release” (2008)
Activity calls are given as the source filed them. The rule behind the calls is not given here.

Assays:
[1] = tested on: Mycobacterium tuberculosis; test: Induction of nitrous acid production in NRP2 phase Mycobacterium bovis BCG assessed as ratio of Vmax to Km under hypoxic non replicating condition; type: functional, variant bovis BCG
Procedure, shortened: (§1)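 NO release measured inside BCG cells preloaded with the NO-specific fluorescent probe DAF-FM diacetate and then treated with compound. Fluorescence (RFU) followed over time. Rate expressed as apparent Vmax/Km, i.e. RFU per hour divided by an intracellularly measured Km (RFU hr–1 μM–1).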

[2] = tested on: Mycobacterium tuberculosis; test: Induction of nitrous acid production in NRP2 phase Mycobacterium bovis BCG at 1.85 uM to 100 uM after 2 days under hypoxic non replicating condition in presence of DAF-FM diacetate; type: functional, organism-based; conditions: variant bovis BCG
[3] = tested on: Mycobacterium tuberculosis; test: Induction of nitrous acid production in NRP2 phase Mycobacterium bovis BCG at 20 uM by fluorescence quenching measurement in presence of C-PTIO; type: functional, organism-based; conditions: variant bovis BCG
Procedure, shortened: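 BCG cells preloaded with DAF-FM diacetate were treated with 20 μM nitroimidazole in the presence of increasing concentrations of the NO scavenger C-PTIO. NO read as fluorescence. Three independent replicates, error as SD.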

[4] = tested on: Mycobacterium tuberculosis; test: Induction of nitrous acid production in NRP2 phase Mycobacterium bovis BCG under aerobic condition in presence of DAF-FM diacetate; type: functional, organism-based; conditions: variant bovis BCG; procedure, shortened: as §1

Row | Compound | Ratio [1] | further results
1 | CCCCc1ccc(CN[C@@H]2COc3nc([N+](=O)[O-])cn3C2)cc1 | 4.7 | 
2 | O=[N+]([O-])c1cn2c(n1)OC[C@@H](NCc1ccc(OC(F)(F)F)cc1)C2 | 10.1 | 
3 | O=[N+]([O-])c1cn2c(n1)OC[C@@H](NCc1ccc(OCc3ccc(OC(F)(F)F)cc3)cc1)C2 | 76.9 | 
4 | O=[N+]([O-])c1cn2c(n1)NC[C@@H](OCc1ccc(OC(F)(F)F)cc1)C2 | 4.8 | 
5 | O=[N+]([O-])c1cn2c(n1)OC[C@@H](OCc1ccc(OC(F)(F)F)cc1)C2 [PRETOMANID] | 12.5 | Activity [2]: Active; Activity [3]: inactive; Activity [4]: Active
6 | O=[N+]([O-])c1cn2c(n1)OC[C@@H](NCCCCc1ccc(OC(F)(F)F)cc1)C2 | 71.6 | 
7 | O=[N+]([O-])c1cn2c(n1)OC[C@@H](NCCCc1ccc(OC(F)(F)F)cc1)C2 | 60.1 | 
8 | O=[N+]([O-])c1cn2c(n1)OC[C@@H](NCCc1ccc(OC(F)(F)F)cc1)C2 | 28.7 | 
